Source: PubChem (The Scripps Research Institute Molecular Screening Center)
In the library only some 3.1% were active in any assay of this set; here they are far more common.
MBD2 DNA inh = inhibitors of human MBD2 binding to methylated oligonucleotide. TR-FRET. inhibition, % at 4.4 µM. 370,000 tested, 0.31% active. AID 686964; in the data active means inhibition above about 13%
PRMT1 FP inh = inhibitors of human PRMT1; Q99873; recombinant PRMT1, activity-based probe fluorescence polarization; inhibition, % at 2.79 µM; 370,000 tested, 1.3% active; AID 652257;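 active means inhibition above about 21% made by adding two undisclosed values, limit read from the data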
Target sequence (Q99873 whole entry, looked up): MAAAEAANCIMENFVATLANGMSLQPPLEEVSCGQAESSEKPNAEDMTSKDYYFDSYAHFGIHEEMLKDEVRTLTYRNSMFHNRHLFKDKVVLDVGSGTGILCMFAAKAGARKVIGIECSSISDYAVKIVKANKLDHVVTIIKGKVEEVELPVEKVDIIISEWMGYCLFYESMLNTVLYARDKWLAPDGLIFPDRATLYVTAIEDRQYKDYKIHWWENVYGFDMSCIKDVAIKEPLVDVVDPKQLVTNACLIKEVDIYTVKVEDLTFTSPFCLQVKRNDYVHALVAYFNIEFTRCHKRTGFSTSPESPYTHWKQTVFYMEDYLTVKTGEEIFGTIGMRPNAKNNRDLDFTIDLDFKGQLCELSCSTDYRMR
ABHD5 PLIN5 PPI = ABHD5-PLIN5 protein interaction inhibition; Q00G26+Q8WTS1; Split G. princeps luciferase complementation, luminescence, 4 h; inhibition, % at 4 µM; 360,000 tested, 0.78% active;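 active means inhibition above the mean inhibition across every tested compound plus 3 SD, cut at about 22% in these data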;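 further: 0% = DMSO only wells and the 100% control is not disclosed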
RBBP9 inh = inhibitors of human serine hydrolase RBBP9; O75884; recombinant RBBP9, FP-Rh probe fluorescence polarization; inhibition, % at 7.94 µM; 220,000 tested, 0.2% active;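 active means inhibition above the campaign mean of all tested compounds plus 3 SD, cut at about 14% in these data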;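 further: plate controls were DMSO wells with RBBP9 for no effect and wells lacking RBBP9 protein for full effect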
Target sequence (O75884 whole entry, looked up): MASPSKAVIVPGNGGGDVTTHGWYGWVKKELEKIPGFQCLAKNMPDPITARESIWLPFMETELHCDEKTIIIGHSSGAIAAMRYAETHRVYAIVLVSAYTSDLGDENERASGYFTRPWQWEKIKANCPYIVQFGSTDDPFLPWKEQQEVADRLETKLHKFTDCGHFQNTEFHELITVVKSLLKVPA
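System: RBBP9 protein / Quantity: 2.5 µM RBBP9 dispensing solution, before mixing / Also added: Serine-hydrolase probe FP-Rh, 375 nM pre-mixing / Dosing: 7.94 µM single dose, 0.794% DMSO / Timing: enzyme-compound preincubation 30 min, then probe labeling 45 min, 25 °C / Signal: FP readout at 525/598 nm / Controls: DMSO-treated enzyme wells and wells lacking RBBP9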
UHRF1 binding = blocks human UHRF1 binding to methylated DNA. Q96T88. UHRF1 binding to methylated oligo, TR-FRET. inhibition, % at 4.4 µM. 370,000 tested, 0.75% active; in the data active means inhibition above about 21%;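 further: UHRF1 SRA domain binding a hemimethylated CpG hairpin DNA probe; 0% = median of test compound wells and 100% = reference inhibitor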
LEDGF integ inh = blocks HIV-1 LEDGF/p75-dependent DNA integration; AID 743269; TR-FRET IN-LEDGF/p75 DNA integration, Eu/Cy5; inhibition, % at 3.7 µM; 370,000 tested, 0.64% active;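 active means inhibition above the screen-wide mean plus 3 SD, cut at about 13% in these data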;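 further: signal is the Cy5 over europium emission ratio at 671 and 618 nm; 0% = plate median of compound wells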
PRMT1 inh conf = PRMT1 (human) inhibition, FP confirmation | shares compounds with PRMT1 FP inh | recombinant His-PRMT1, activity-based probe fluorescence polarization | inhibition, % at 2.79 µM | 3,300 tested, 42% active;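 active means mean inhibition across replicates above the hit cutoff derived for the earlier primary screen, cut at about 22% in these data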
* hit, by the source's call; · = no result given.

SMILES	MBD2 DNA inh	PRMT1 FP inh	ABHD5 PLIN5 PPI	RBBP9 inh	UHRF1 binding	LEDGF integ inh	PRMT1 inh conf
C=Cc1ccc(Cn2c(C)c(C(=O)NCCC#N)sc2=O)cc1	-2	-4	-3	·	1	4	·
N#CCC[C@@H]1CC[C@]2(CCCN(S(=O)(=O)c3ccccc3)C2)O1	8	-1	·	·	2	6	·
COc1ccc(/C=C2\SC(=S)N(C(Cc3ccccc3)C(=O)O)C2=O)cc1 (stereo not drawn)	-5	3	-9	-1	-11	3	·
CC(/C=N/n1c(COc2ccccc2)n[nH]c1=S)=C\c1ccccc1	-3	27*	-7	-8	-3	0	5
COC(=O)CSC1=C(C#N)C(c2ccc3c(c2)OCO3)C2=C(CCCC2=O)N1 (stereo not drawn)	·	·	3	-1	·	·	·
Cc1cccc(NC(=O)c2ccc(CN3CCc4ccccc4C3)cc2)c1C	-4	-3	0	-7	3	0	·
O=C(O)/C=C/C(=O)Nc1ccc(OC(F)(F)F)cc1Br	4	50*	4	-4	1	-2	5
CCN(CC)S(=O)(=O)c1cccc(-c2n[nH]c(=S)n2/N=C/c2ccc(Br)cc2)c1	-1	46*	-3	-7	-1	-1	33*
COCc1cc(N2CCN(C(=O)OC(C)(C)C)C[C@@H]2C)ccc1N1CC[C@@H](O)C1	-2	50*	·	·	-3	7	9
CC[C@@H](CCCc1ccc(F)cc1)CN(Cc1ccc(OC)cc1)S(=O)(=O)c1ccc(C)cc1	5	-3	·	·	2	-2	·
Oc1ccc(N2CCN(CC(O)c3ccccc3)CC2)cc1 (stereo not drawn)	-1	28*	7	·	-3	0	6
O=C(NCC1CCCO1)c1ccc(COc2ccc(F)cc2)o1 (stereo not drawn)	-2	-5	10	-10	0	-2	·
S=c1[nH]c2cc(Cl)ccc2s1	6	47*	-5	0	3	1	7
CCOc1ccc(OCCC(=O)OCC(=O)Nc2ccc3c(c2)OCO3)cc1	0	2	-3	·	5	-5	·
CC(=O)Nc1ccc(S[C@@H](CCN2CC[C@H](C(C)(C)C)CCC2=O)c2ccccc2)cc1	4	45*	-9	·	2	1	61*
CC[C@]1(C(=O)OC)[C@H]2C(=O)N(Cc3ccccc3)C(=O)[C@H]2[C@H]2CN=C(SCC(=O)c3ccccc3)N21	-3	54*	-12	·	-2	1	58*
CCOc1ccc2nc(SC3CC(=O)N(c4cccc(OC)c4)C3=O)sc2c1 (stereo not drawn)	5	38*	0	-1	0	0	26*
CCN1C(=O)S/C(=C/c2ccsc2)C1=O	-1	1	3	11	-3	-1	·
CCN(CC)c1c([N+](=O)[O-])c(=O)n(C)c2ccccc12	4	0	-2	0	1	-5	·
CCOc1ccc(-n2c(SCC(=O)Nc3ccc4c(c3)OCCO4)nnc2-c2ccncc2)cc1	3	-5	·	·	-2	1	·
Cc1cc(O)c(C2=Nc3ccccc3SC(c3ccc(Cl)cc3)C2)c(=O)o1 (stereo not drawn)	11	37*	-10	-4	9	-2	10
CC1(C)CC(=O)C2=C(C1)Nc1[nH]c(=S)[nH]c(=O)c1C2c1ccccc1 (stereo not drawn)	5	66*	-2	-5	2	3	6
COC(=O)[C@]12C[C@H](CC(=O)NCc3ccc(OC)c(OC)c3)C(=O)N(CCC3=CCCCC3)C1=C[C@H](C(C)(C)C)O[C@@H]2C	-3	-2	·	·	-1	-3	·
NC(=O)CSCc1nc2ccccc2s1	7	27*	-13	-5	1	1	20
O=C(CSc1nccn(-c2ccc(F)c(F)c2)c1=O)NC1CCCC1	1	20	-9	·	-1	3	·
SMILES	MBD2 DNA inh	PRMT1 FP inh	ABHD5 PLIN5 PPI	RBBP9 inh	UHRF1 binding	LEDGF integ inh	PRMT1 inh conf
Cc1nc2nc(-c3ccccc3)cn2nc1C	0	2	7	-6	-6	-3	·
O=C(Nc1ccccc1Cl)OC1CC2CC1[C@H]1CCCCN1[C@H]2Cc1ccccc1 (stereo partly drawn)	-2	0	·	·	-1	-2	·
c1ccc(C[n+]2c(-c3ccccc3)csc2Nc2ccccc2)cc1	0	0	-3	-5	-3	1	·
O=C(CCNc1ccc(Cc2ccncc2)cc1)c1cccc([N+](=O)[O-])c1	2	32*	14	-7	-2	-2	31*
COC(=O)c1cc(-c2cc(Cl)cc(Cl)c2)c(=O)n2c1CCC2	1	0	·	·	-1	-1	·
Cc1ccc(S(=O)(=O)Nc2nc3ccccc3nc2NCc2ccco2)cc1	-2	33*	25*	13	-4	1	9
COC(OC)c1nc(SCC(=O)Nc2cccc(Cl)c2)ncc1C(=O)O	-1	27*	-1	1	-2	-2	3
COC(=O)[C@@]12CCCCC3=C1N(CCC3)C(=O)[C@H]2CC(=O)NCc1ccc(OC)c(OC)c1	-2	-2	·	·	0	4	·
CC1=C(O)C(=O)C(C2=C(O)C(=O)C(C)=C(O)C2=O)=C(O)C1=O	0	29*	10	·	18	1	34*
CCOc1cccc(N2C(=O)CC(NCc3ccc(S(N)(=O)=O)cc3)C2=O)c1 (stereo not drawn)	0	46*	2	-3	2	-3	-1
Cc1cc(N/N=C/c2cccc(Cl)c2)nc(NCc2ccccc2)n1	-3	0	-4	-9	-1	-4	·
COC(=O)c1ccc(S(=O)(=O)N2CCC(NC(=O)Cc3ccccc3)CC2)cc1	3	-4	·	·	12	0	·
O=C(NCCc1ccccc1)OCc1cn(Cc2ccc(Cl)cc2)nn1	-1	2	·	·	-1	-1	·
COc1cc(/C=C2\S/C(=N/S(=O)(=O)c3ccccc3)NC2=O)c([N+](=O)[O-])cc1OC	-5	30*	-14	1	-8	1	2
CCCCc1ccc(CC(=O)Nc2cc(S(=O)(=O)N3CCOCC3)ccc2O)cc1	-2	32*	-15	·	2	-2	13
NC(=O)C1CCN(C(=S)c2ccc(-c3ccc(Br)cc3)o2)CC1	2	46*	-1	-10	1	0	60*
CC(=O)c1ccc(-n2c(C)ccc2-c2ccccc2)cc1	0	33*	13	-5	1	-2	2
